Measured values reported in ChEMBL document CHEMBL4152319, “5-Hydroxypyrido[2,3-b]pyrazin-6(5H)-one derivatives as novel dual inhibitors of HIV-1 reverse transcriptase-associated ribonuclease H and integrase” (Eur J Med Chem, 2018).

How the values were obtained:
[1] = Cytotoxicity against human MT4 cells after 5 days by MTT assay; type: cell-based
Outline: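 Mock-infected MT-4 cells at 6×10^5 cells/mL were set up in triplicate wells alongside the infected series, with serial five-fold compound dilutions. Viability was measured by MTT at 540 and 690 nm after five days, using the median OD of two or three wells. CC50 is the concentration reducing viability of mock-infected cells by 50%.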

[2] = biological target: Human immunodeficiency virus type 1 integrase (Human immunodeficiency virus 1, UniProt Q7ZJM1); experiment: Inhibition of recombinant HIV1 integrase strand transfer activity using biotin-labeled double-stranded HIV-1 LTR U5 donor DNA substrate pretreated for 5 mins followed by substrate addition and measured after 30 mins by ELISA
Chain of Human immunodeficiency virus type 1 integrase (Q7ZJM1 whole entry): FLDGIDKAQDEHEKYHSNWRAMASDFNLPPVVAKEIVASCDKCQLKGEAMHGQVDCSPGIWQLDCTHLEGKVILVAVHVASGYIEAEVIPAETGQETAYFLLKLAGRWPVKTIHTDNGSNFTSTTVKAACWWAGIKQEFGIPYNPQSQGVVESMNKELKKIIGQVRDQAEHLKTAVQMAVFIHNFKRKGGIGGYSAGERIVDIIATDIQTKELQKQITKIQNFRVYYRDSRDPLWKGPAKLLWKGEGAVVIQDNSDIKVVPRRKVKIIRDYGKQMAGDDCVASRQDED

[3] = biological target: Human immunodeficiency virus type 1 reverse transcriptase (Human immunodeficiency virus 1, UniProt Q72547); experiment: Inhibition of HIV-1 BH10 reverse transcriptase RNase H activity expressed in Escherichia coli using [32P]-labeled template primer 31Trna/21P as substrate pretreated for 5 mins followed by substrate addition by polyacrylamide gel electrophoresis method
Outline: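 Wild-type HIV-1 BH10 RT (20-40 nM) was preincubated with compound for 5 min at 37 °C in 50 mM Tris-HCl pH 8.0, 50 mM NaCl, 5 mM MgCl2, 5% DMSO. Reaction was started with 25 nM 5'-32P-labeled 31Trna/21P and run 20 s at 37 °C. Cleavage products were resolved on denaturing PAGE and quantified by phosphorimaging. IC50 came from dose-response curves over 0.2-100 μM.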

[4] = test system: Human immunodeficiency virus 1; experiment: Antiviral activity against Human immunodeficiency virus 1 3B infected in MT4 cells assessed as protection against virus-induced cytopathic effect measured 5 days post infection by MTT assay; type: functional, organism-based; details: MT4, 120 h
Outline: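 MT-4 cells resuspended at 6×10^5 cells/mL, infected with HIV-1 IIIB at 100-300 CCID50. Serial five-fold compound dilutions were run in triplicate wells. Viability was read by MTT reduction at 540 and 690 nm five days after infection, using the median OD of two or three wells. EC50 is the concentration giving 50% protection from viral cytopathicity.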

[5] = test system: Human immunodeficiency virus 1; experiment: Selectivity ratio of IC50 for HIV-1 BH10 reverse transcriptase RNase H activity to IC50 for recombinant HIV1 integrase strand transfer activity
Outline: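 Ratio of RNase H IC50 to IN IC50. The RNase H IC50 came from the gel-based cleavage assay. The IN IC50 came from an ELISA strand-transfer assay: biotinylated LTR U5 donor DNA on streptavidin plates, full-length recombinant IN added, compound for 5 min at room temperature, then target DNA for 30 min at 37 °C. Products were detected with HRP antibody, TMB and A450.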

For `COC(=O)c1c(Nc2ccc(-c3cccc(C#N)c3)cc2)c2nccnc2n(O)c1=O`, the CC50 at 120 h [1] was 5.68 µM, the IC50 [2] was > 25 µM and the IC50 [3] was 13.3 µM. The EC50 [4] was > 5.68 µM.
For `COC(=O)c1c(Nc2cccc3ccccc23)c2nccnc2n(O)c1=O`, the CC50 at 120 h [1] was 1.38 µM, the IC50 [2] was > 25 µM and the IC50 [3] was 4.3 µM. The EC50 [4] was > 1.38 µM.
With `CC(C)c1ccc(O)c(=O)c(O)c1` [BETA-THUJAPLICINOL] the IC50 [3] was 2.5 µM.
`COC(=O)c1c(Nc2ccc3ccccc3c2)c2nccnc2n(O)c1=O` showed a CC50 at 120 h [1] of 7.15 µM, a Ratio IC50 [5] of 0.76 and an IC50 [2] of 6.74 µM. The IC50 [3] was 5.11 µM and the EC50 [4] was > 7.15 µM.
With `COC(=O)c1c(Nc2ccc(-c3cncnc3)cc2)c2nccnc2n(O)c1=O` the CC50 at 120 h [1] was 8.04 µM, the Ratio IC50 [5] was 2.17 and the IC50 [2] was 1.49 µM. The IC50 [3] was 3.24 µM and the EC50 [4] was > 8.04 µM.
For `COC(=O)c1c(Nc2cccc(-c3cncnc3)c2)c2nccnc2n(O)c1=O`, the CC50 at 120 h [1] was 5.89 µM, the Ratio IC50 [5] was 0.17 and the IC50 [2] was 10.8 µM. The IC50 [3] was 1.85 µM and the EC50 [4] was > 5.89 µM.
Compound `COC(=O)c1c(Nc2cccc(-c3ccc(OC)c(OC)c3)c2)c2nccnc2n(O)c1=O` has a CC50 at 120 h [1] of 1.32 µM, a Ratio IC50 [5] of 21.4 and an IC50 [2] of 0.22 µM. The IC50 [3] was 4.72 µM and the EC50 [4] was > 1.32 µM.
For `Cc1nnc(C(=O)NC(C)(C)c2nc(C(=O)NCc3ccc(F)cc3)c(O)c(=O)n2C)o1`, the CC50 at 120 h [1] was > 56.2 µM and the EC50 [4] was 0.0117 µM.
For `COC(=O)c1c(Nc2cccc(-c3cccc(C#N)c3)c2)c2nccnc2n(O)c1=O`, the CC50 at 120 h [1] was 1.16 µM, the Ratio IC50 [5] was 16.1 and the IC50 [2] was 0.25 µM. For the same compound, the IC50 [3] was 4.02 µM and the EC50 [4] was > 1.16 µM.
Work on `COC(=O)c1c(Nc2cccc(-c3ccc(C#N)cc3)c2)c2nccnc2n(O)c1=O` yielded a CC50 at 120 h [1] of 1.19 µM, a Ratio IC50 [5] of 0.24 and an IC50 [2] of 22.8 µM. The IC50 [3] was 5.56 µM and the EC50 [4] was > 1.19 µM.
For `COC(=O)c1c(Nc2ccc(-c3ccccc3)cc2)c2nccnc2n(O)c1=O`, the CC50 at 120 h [1] was 7 µM, the IC50 [2] was > 25 µM and the IC50 [3] was 5.25 µM. The EC50 [4] was > 7 µM.
In the case of `COC(=O)c1c(Nc2ccc(-c3ccc(OC)c(OC)c3)cc2)c2nccnc2n(O)c1=O`, the CC50 at 120 h [1] is reported as 1.47 µM, the IC50 [2] is reported as > 25 µM and the IC50 [3] is reported as 5.9 µM. The EC50 [4] was > 1.47 µM.
In the case of `COC(=O)c1c(Nc2ccc(-c3ccc(C#N)cc3)cc2)c2nccnc2n(O)c1=O`, the CC50 at 120 h [1] is reported as 0.34 µM, the Ratio IC50 [5] is reported as 1.5 and the IC50 [2] is reported as 1.18 µM. For the same compound, the IC50 [3] was 1.77 µM and the EC50 [4] was > 0.34 µM.
